Laboratory results as given in publication PMC9206500 (Journal of medicinal chemistry, 2021).
Like-named read-outs stand apart in the source and are kept apart here.

Legend:
[1] = system: three human malignant melanoma cell lines and three breast cancer cell lines; assay: MTS cell proliferation assay, average over the panel; type: cell-based; conditions: for IC50: read-out: average IC50
[2] = target: purified porcine brain tubulin (Sus scrofa, UniProt P02554+Q2XVP4); assay: Cell-free tubulin polymerization assay; type: biochemical; conditions: 10 μM, tubulin 3 mg/mL, GTP 1 mM, 1 h
[3] = system: A375/TxR cells; assay: Annexin V-FITC/PI apoptosis detection; type: cell-based, human; conditions: 10 nM, 24 h; untreated […]
[4] = Liver microsome stability assay, human; conditions: for fold improvement of half-life in human liver microsomes: compared to parent compound CH-2-77
[5] = Systemic toxicity in A375/TxR tumor-bearing mice; type: in vivo, NSG mice; conditions: for histology of major organs (lung, liver, kidney, heart, spleen), H&E: paclitaxel 10 mg/kg, 60c 10 or 20 mg/kg IP
Procedure, shortened: (§1)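 Hosts were NSG mice aged 5–6 weeks. At ~100 mm3 mice were randomized by weight and volume into four groups (3 male + 3 female each). Test compound vehicle was PEG300:Tween 80:saline 3:1:6. Dosing was IP three times weekly. The study ended when vehicle tumors neared ~1000 mm3.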

[6] = system: TA1537; assay: AMES fluctuation test, TA1537; parameters: species or system bacteria; conditions: strain TA1537
[7] = system: A375/TxR xenograft; assay: A375/TxR xenograft antitumor efficacy; type: in vivo, NSG mice; conditions: for average tumor weight: vehicle 2.0 g; for tumor necrosis (H&E of excised tumors): 60c 10 and 20 mg/kg, paclitaxel 10 mg/kg
Procedure, shortened: as §1

[8] = target: CYP2C9 (Homo sapiens, UniProt P11712); assay: CYP inhibition, CYP2C9; type: in vitro ADME; conditions: at 10 μM, HLM, diclofenac substrate
[9] = system: A375/TxR xenograft; assay: Spontaneous metastasis in A375/TxR xenograft model; type: in vivo, NSG mice; conditions: for mice that developed liver metastases: n = 6
Procedure, shortened: as §1

[10] = target: CYP2C19 (Homo sapiens, UniProt P33261); assay: CYP inhibition, CYP2C19; type: in vitro ADME; conditions: at 10 μM, HLM, omeprazole substrate
[11] = system: TA98; assay: AMES fluctuation test, TA98; parameters: species or system bacteria; conditions: strain TA98
[12] = system: A100; assay: AMES fluctuation test, A100; parameters: species or system bacteria; conditions: strain A100
[13] = target: CYP2B6 (Homo sapiens, UniProt P20813); assay: CYP inhibition, CYP2B6; type: in vitro ADME; conditions: at 10 μM, HLM, bupropion substrate
[14] = target: CYP2D6 (Homo sapiens, UniProt P10635); assay: CYP inhibition, CYP2D6; type: in vitro ADME; conditions: at 10 μM, HLM, dextromethorphan substrate
[15] = target: CYP1A (Homo sapiens, UniProt P05177); assay: CYP inhibition, CYP1A; type: in vitro ADME; conditions: at 10 μM, HLM, phenacetin substrate
[16] = system: A375/TxR cells; assay: Cell cycle analysis by flow cytometry; type: cell-based, human; conditions: 24 h; controls 10 nM, 60c 2.5, 5, 10 nM
[17] = system: TA1535; assay: AMES fluctuation test, TA1535; parameters: species or system bacteria; conditions: strain TA1535
[18] = system: CYP3A; assay: CYP inhibition, CYP3A; type: in vitro ADME, human; conditions: at 10 μM, HLM
[19] = system: SKBR3; assay: MTS cell proliferation assay, SKBR3; type: cell-based, human; conditions: read-out: IC50 ± SEM, SKBR3, breast cancer cell line, 72 h, n = 4
[20] = system: MDA-MB-453; assay: MTS cell proliferation assay, MDA-MB-453; type: cell-based, human; conditions: read-out: IC50 ± SEM, MDA-MB-453, breast cancer cell line, 72 h, n = 4
[21] = Liver microsome stability assay, mouse; conditions: 0.5 mg/mL protein, 10 μM compound, NADPH
[22] = system: A375; assay: MTS cell proliferation assay, A375; type: cell-based, human; conditions: read-out: IC50 ± SEM, A375, melanoma cell line, 72 h, n = 4
[23] = system: RPMI7951; assay: MTS cell proliferation assay, RPMI7951; type: cell-based, human; conditions: read-out: IC50 ± SEM, RPMI7951, melanoma cell line, 72 h, n = 4
[24] = system: M14; assay: MTS cell proliferation assay, M14; type: cell-based, human; conditions: read-out: IC50 ± SEM, M14, melanoma cell line, 72 h, n = 4
[25] = system: MDA-MB-231; assay: MTS cell proliferation assay, MDA-MB-231; type: cell-based, human; conditions: read-out: IC50 ± SEM, MDA-MB-231, breast cancer cell line, 72 h, n = 4

Sequence of purified porcine brain tubulin (Q2XVP4 whole entry): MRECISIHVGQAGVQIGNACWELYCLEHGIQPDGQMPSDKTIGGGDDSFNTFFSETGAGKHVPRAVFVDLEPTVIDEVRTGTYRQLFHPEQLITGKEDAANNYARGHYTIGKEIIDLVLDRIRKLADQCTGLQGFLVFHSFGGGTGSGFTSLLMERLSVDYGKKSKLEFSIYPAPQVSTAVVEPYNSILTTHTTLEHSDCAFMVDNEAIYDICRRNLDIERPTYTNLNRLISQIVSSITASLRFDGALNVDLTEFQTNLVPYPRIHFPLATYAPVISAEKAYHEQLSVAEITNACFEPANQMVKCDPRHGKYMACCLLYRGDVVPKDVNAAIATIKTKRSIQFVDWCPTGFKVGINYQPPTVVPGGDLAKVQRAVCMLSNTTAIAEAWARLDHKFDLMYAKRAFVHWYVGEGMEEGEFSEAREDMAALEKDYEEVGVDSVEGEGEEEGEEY
Sequence of purified porcine brain tubulin (P02554 whole entry): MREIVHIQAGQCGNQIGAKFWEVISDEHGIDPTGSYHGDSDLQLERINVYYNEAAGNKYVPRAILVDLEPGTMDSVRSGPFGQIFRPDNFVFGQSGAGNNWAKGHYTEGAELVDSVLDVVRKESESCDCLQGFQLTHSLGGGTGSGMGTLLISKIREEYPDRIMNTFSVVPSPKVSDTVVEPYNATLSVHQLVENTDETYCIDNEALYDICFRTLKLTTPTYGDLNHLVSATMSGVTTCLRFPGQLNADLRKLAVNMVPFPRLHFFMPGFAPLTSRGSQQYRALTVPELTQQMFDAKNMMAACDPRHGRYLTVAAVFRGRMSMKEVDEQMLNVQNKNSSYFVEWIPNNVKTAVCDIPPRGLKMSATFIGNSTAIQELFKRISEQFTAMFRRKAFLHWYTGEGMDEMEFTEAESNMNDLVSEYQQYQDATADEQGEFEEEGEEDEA
Sequence of CYP2C9 (P11712 whole entry): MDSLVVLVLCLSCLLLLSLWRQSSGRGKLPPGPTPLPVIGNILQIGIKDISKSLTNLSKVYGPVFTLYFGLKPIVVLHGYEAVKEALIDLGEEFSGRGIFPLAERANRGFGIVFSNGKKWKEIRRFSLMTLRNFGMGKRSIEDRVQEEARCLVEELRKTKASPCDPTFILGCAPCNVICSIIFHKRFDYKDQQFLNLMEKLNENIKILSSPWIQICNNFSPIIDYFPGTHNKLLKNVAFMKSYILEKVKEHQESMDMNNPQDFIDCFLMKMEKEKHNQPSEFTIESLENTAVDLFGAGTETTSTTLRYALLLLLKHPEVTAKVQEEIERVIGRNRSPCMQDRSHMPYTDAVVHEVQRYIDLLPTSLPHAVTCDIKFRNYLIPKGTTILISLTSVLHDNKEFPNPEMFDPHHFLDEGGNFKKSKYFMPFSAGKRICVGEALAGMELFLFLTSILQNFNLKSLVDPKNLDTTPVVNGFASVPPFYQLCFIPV
Sequence of CYP2B6 (P20813 whole entry): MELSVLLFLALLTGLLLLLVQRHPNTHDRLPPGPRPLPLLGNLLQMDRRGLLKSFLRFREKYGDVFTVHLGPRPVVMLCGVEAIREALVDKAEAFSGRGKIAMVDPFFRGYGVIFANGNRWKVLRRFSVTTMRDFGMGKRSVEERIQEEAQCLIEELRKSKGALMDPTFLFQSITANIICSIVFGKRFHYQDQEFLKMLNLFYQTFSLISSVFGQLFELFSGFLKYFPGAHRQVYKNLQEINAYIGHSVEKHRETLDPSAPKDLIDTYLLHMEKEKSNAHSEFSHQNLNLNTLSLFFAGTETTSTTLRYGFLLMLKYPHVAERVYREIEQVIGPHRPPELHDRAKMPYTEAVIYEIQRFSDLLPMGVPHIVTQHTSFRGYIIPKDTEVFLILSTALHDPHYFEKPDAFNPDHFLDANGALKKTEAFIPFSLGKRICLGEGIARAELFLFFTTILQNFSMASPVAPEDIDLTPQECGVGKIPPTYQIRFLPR
Sequence of CYP2D6 (P10635 whole entry): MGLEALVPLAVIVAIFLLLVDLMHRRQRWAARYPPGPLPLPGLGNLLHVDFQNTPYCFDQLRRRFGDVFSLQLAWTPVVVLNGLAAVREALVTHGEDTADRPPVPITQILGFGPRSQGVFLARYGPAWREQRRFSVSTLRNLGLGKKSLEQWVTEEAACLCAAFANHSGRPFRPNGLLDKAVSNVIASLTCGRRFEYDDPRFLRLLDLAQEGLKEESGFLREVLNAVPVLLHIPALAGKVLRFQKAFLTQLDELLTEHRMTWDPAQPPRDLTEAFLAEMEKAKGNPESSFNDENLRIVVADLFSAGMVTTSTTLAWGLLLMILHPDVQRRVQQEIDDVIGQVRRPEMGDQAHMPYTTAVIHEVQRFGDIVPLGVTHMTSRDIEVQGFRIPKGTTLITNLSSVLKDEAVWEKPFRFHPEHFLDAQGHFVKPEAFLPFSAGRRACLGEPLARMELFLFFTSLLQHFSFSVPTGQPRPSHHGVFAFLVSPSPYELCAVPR
Sequence of CYP2C19 (P33261 whole entry): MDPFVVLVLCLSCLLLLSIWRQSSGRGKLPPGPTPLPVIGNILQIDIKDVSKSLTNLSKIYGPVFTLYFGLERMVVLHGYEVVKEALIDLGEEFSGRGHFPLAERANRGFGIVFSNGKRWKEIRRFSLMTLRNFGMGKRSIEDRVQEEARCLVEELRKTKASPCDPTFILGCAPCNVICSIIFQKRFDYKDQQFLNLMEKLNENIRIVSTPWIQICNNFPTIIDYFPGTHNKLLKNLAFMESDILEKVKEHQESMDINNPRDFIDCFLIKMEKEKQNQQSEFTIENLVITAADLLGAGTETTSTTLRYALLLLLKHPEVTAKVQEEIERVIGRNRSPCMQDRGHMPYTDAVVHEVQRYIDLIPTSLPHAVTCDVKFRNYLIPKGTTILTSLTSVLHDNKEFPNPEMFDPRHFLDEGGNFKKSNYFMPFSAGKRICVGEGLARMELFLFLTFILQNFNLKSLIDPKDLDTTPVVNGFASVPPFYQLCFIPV
Sequence of CYP1A (P05177 whole entry): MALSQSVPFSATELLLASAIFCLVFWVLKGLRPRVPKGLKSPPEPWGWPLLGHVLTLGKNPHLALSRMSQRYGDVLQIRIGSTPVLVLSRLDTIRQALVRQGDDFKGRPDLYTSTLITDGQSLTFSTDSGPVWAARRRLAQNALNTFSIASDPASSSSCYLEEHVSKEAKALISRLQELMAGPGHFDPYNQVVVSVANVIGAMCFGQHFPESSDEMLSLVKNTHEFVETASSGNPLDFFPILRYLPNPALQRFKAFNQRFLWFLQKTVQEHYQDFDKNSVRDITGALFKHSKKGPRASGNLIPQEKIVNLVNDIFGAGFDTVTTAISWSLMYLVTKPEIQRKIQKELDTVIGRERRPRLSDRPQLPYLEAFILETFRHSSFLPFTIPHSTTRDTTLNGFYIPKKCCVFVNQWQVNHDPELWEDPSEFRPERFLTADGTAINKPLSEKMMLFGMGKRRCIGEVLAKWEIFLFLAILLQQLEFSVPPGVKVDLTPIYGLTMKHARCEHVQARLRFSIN

COc1cc(C(=O)c2cccc(-c3ccc(C)cc3)n2)cc(OC)c1OC [CH-2–1, (6-(p-Tolyl)pyridin-2-yl)(3,4,5-trimethoxyphenyl)methanone, reference compound]
IC50 ([1]; Homo sapiens): 3.7 nM

COc1cc(C(=O)c2cccc(-c3ccc(C)c(O)c3)n2)cc(OC)c1OC [CH-2–77]
effect on tubulin polymerization [2]: interfered with tubulin polymerization | apoptotic cells [3]: 51.1% | IC50 ([1]; Homo sapiens): 2.5 nM

COc1cc(C(=O)c2cccc(-c3ccc(N(C)C)cc3)n2)cc(OC)c1OC [Compound 4c, (6-(4-(Dimethylamino)phenyl)pyridin-2-yl) (3,4,5-trimethoxyphenyl)methanone]
IC50 ([1]; Homo sapiens): 48.7 nM | fold reduction in antiproliferative activity ([1]; compared to CH-2–1, average IC50): 13 fold

COc1cc(C(=O)c2cccc(-c3ccc(C)cc3)n2)cc2c1OCCO2 [Compound 10, (8-Methoxy-2,3-dihydrobenzo[b][1,4]dioxin-6-yl)(6-(p-tolyl)-pyridin-2-yl)methanone]
IC50 ([1]; Homo sapiens): 3.8 nM

CCc1c(OC)cc(C(=O)c2cccc(-c3ccc(C)c(O)c3)n2)cc1OC [Compound 13, (4-Ethyl-3,5-dimethoxyphenyl)(6-(3-hydroxy-4-methylphenyl)-pyridin-2-yl)methanone]
IC50 ([1]; Homo sapiens): 18.3 nM

COc1cc(-c2n[nH]c3ccc(-c4ccc(C)c(O)c4)nc23)cc(OC)c1OC [Compound 22, 2-Methyl-5-(3-(3,4,5-trimethoxyphenyl)-1H-pyrazolo[4,3-b]-pyridin-5-yl)phenol]
fold improvement of half-life in human liver microsomes [4]: 19 fold | IC50 ([1]; Homo sapiens): 34.1 nM

COc1cc(C(=O)c2nc(-c3ccc(C)c(O)c3)[nH]c2Br)cc(OC)c1OC [Compound 29, (5-Bromo-2-(3-hydroxy-4-methylphenyl)-1H-imidazol-4-yl)-(3,4,5-trimethoxyphenyl)methanone]
IC50 ([1]; Homo sapiens): 80.5 nM

COc1cc(C(=O)c2cncc(-c3ccc(C)cc3)n2)cc(OC)c1OC [Compound 35, (6-(p-Tolyl)pyrazin-2-yl)(3,4,5-trimethoxyphenyl)methanone]
IC50 ([1]; Homo sapiens): 4.2 nM

COc1cc(C(=O)c2cncc(-c3ccc(C)c(O)c3)n2)cc(OC)c1OC [Compound 40a, (6-(3-Hydroxy-4-methylphenyl)pyrazin-2-yl)(3,4,5-trimethoxyphenyl)methanone]
IC50 ([1]; Homo sapiens): 9.2 nM

COc1cc(C(=O)c2cncc(-c3cccc4[nH]ncc34)n2)cc(OC)c1OC [Compound 40c, (6-(1H-Indazol-4-yl)pyrazin-2-yl)(3,4,5-trimethoxyphenyl)-methanone]
IC50 ([1]; Homo sapiens): 33.7 nM

COc1cc(C(=O)c2ccnc(-c3ccc(C)c(O)c3)n2)cc(OC)c1OC [Compound 46a, (2-(3-Hydroxy-4-methylphenyl)pyrimidin-4-yl)(3,4,5-trimethoxyphenyl)methanone]
IC50 ([1]; Homo sapiens): 8.2 nM

COc1cc(C(=O)c2ccnc(-c3c[nH]c4ccccc34)n2)cc(OC)c1OC [Compound 46b, (2-(1H-Indol-3-yl)pyrimidin-4-yl)(3,4,5-trimethoxyphenyl)-methanone]
IC50 ([1]; Homo sapiens): 26.3 nM

COc1cc(C(=O)c2cc(C)cc(-c3ccc(C)cc3)n2)cc(OC)c1OC [Compound 50a, (4-Methyl-6-(p-tolyl)pyridin-2-yl)(3,4,5-trimethoxyphenyl)-methanone]
fold improvement of half-life in human liver microsomes [4]: 3 fold | IC50 ([1]; Homo sapiens): 7.7 nM

COc1cc(C(=O)c2cc(OC)c(OC)c(OC)c2)nc(-c2ccc(C)cc2)c1 [Compound 54a, (4-Methoxy-6-(p-tolyl)pyridin-2-yl)(3,4,5-trimethoxyphenyl)-methanone]
fold improvement of half-life in human liver microsomes [4]: 3 fold

COc1cc(C(=O)c2cc(OC)c(OC)c(OC)c2)nc(-c2ccc(C)c(O)c2)c1 [Compound 55b, (6-(3-Hydroxy-4-methylphenyl)-4-methoxypyridin-2-yl)(3,4,5-trimethoxyphenyl)methanone]
fold improvement of half-life in human liver microsomes [4]: 3 fold

COc1cc(C(=O)c2nc(-c3ccc(C)c(O)c3)ccc2F)cc(OC)c1OC [Compound 60c, (3-Fluoro-6-(3-hydroxy-4-methylphenyl)pyridin-2-yl)(3,4,5-trimethoxyphenyl)methanone]
body weight during therapy ([5]; 10 or 20 mg/kg IP, 3 times/week, 18 days): without weight loss | histology of major organs (lung, liver, kidney, heart, spleen), H&E [5]: no apparent pathological changes in the major organs | AMES fluctuation test [6]: TA1537: no mutation | average tumor weight ([7]; 10 mg/kg IP): 1.13 g | average tumor weight ([7]; 20 mg/kg IP): 0.76 g | tumor necrosis (H&E of excised tumors) [7]: highly necrotic | CYP2C9 inhibition [8]: CYP2C9 (HLM, diclofenac substrate): 54.7% | mice that developed liver metastases ([9]; 20 mg/kg IP): none | lung metastasis (H&E) ([9]; 10 and 20 mg/kg IP): lung nodules were markedly sparse and of reduced size | CYP2C19 inhibition [10]: CYP2C19 (HLM, omeprazole substrate): 49% | AMES fluctuation test [11]: TA98: no mutation | effect on tubulin polymerization [2]: strongly inhibited microtubule polymerization | AMES fluctuation test [12]: A100: no mutation | CYP2B6 inhibition [13]: CYP2B6 (HLM, bupropion substrate): 12% | CYP2D6 inhibition [14]: CYP2D6 (HLM, dextromethorphan substrate): 11.9% | CYP1A inhibition [15]: CYP1A (HLM, phenacetin substrate): 50.9% | effect on cell cycle distribution [16]: dose-dependent accumulation of cells in the G2/M phase | AMES fluctuation test [17]: TA1535: no mutation | CYP3A inhibition ([18]; midazolam substrate): CYP3A (HLM, midazolam substrate): 34.7% | CYP3A inhibition ([18]; testosterone substrate): CYP3A (HLM, testosterone substrate): 51.8%

COc1cc(C(=O)c2cc(F)cc(-c3ccc(C(F)F)cc3)c2)cc(OC)c1OC [Compound 64, (4′-(Difluoromethyl)-5-fluoro-[1,1′-biphenyl]-3-yl)(3,4,5-trimethoxyphenyl)methanone]
IC50 ([1]; Homo sapiens): 60.8 nM

CC(=O)O[C@H]1C(=O)[C@@]2(C)[C@H]([C@H](OC(=O)c3ccccc3)[C@]3(O)C[C@H](OC(=O)[C@H](O)[C@@H](NC(=O)c4ccccc4)c4ccccc4)C(C)=C1C3(C)C)[C@]1(OC(C)=O)CO[C@@H]1C[C@@H]2O [paclitaxel, reference compound]
histology of major organs (lung, liver, kidney, heart, spleen), H&E [5]: no apparent pathological changes in the major organs | increase of tumor volume vs vehicle ([7]; 10 mg/kg IP, 3 times/week, 18 days): approximately 5.3% | average tumor weight ([7]; 10 mg/kg IP): 2.1 g | tumor necrosis (H&E of excised tumors) [7]: all viable | mice that developed liver metastases ([9]; 10 mg/kg IP, vehicle 83%): 83% | effect on tubulin polymerization [2]: increased rate of tubulin polymerization | effect on cell cycle distribution [16]: normal cell cycle progression

(6-(Indolin-6-yl)pyridin-2-yl)(3,4,5-trimethoxyphenyl)methanone [Compound 4b]
IC50 [19]: 5.5 ± 1.2 nM | IC50 [20]: 5.9 ± 1.4 nM | metabolic stability in mouse liver microsome t1/2 [21]: 4.2 ± 0.00 min | IC50 [22]: 5 ± 1 nM | IC50 [23]: 5.9 ± 1.5 nM | IC50 [24]: 5.6 ± 1.4 nM | IC50 [25]: 5.3 ± 1 nM | metabolic stability in human liver microsome t1/2 ([4]; 0.5 mg/mL protein, 10 μM compound, NADPH): 15 ± 1.2 min | IC50 ([1]; average over six cancer cell lines): 5.5 nM
